Series [1] deals with Rattus norvegicus. Kind of series: Hypoglycemic activity in 18 to 24 hrs-fasted rat assessed as reduction in blood glucose at 1 mg/kg, ip measured after 1 hr relative to saline-treated control. Details: scale not given: the % may be the effect or the level left. The conditions noted are these: route intraperitoneal. Format: functional. The essentials: (§1)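 Unanesthetized male Charles River rats (200–250 g), fasted 18–24 h, in groups of five or six. Single ip dose. Tail-vein blood drawn before dosing and 1 h after. Glucose measured by ferricyanide reduction micromethod on an autoanalyzer. Value is the percent fall in blood glucose at 1 h versus a saline-treated control group. Significance levels are p < 0.05, 0.01 and 0.001.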

Series [2] concerns Rattus norvegicus. Kind of series: Hypoglycemic activity in 18 to 24 hrs-fasted rat assessed as reduction in blood glucose at 5 mg/kg, ip measured after 1 hr relative to saline-treated control. Conditions: route intraperitoneal. Type of series: functional. Details: scale not given: the % may be the effect or the level left. The gist of the method:
as §1

Series [3] relates to Rattus norvegicus. Kind of series: Hypoglycemic activity in 18 to 24 hrs-fasted rat assessed as reduction in blood glucose at 25 mg/kg, ip measured after 1 hr relative to saline-treated control. Format: functional. Also noted: scale not given: the % may be the effect or the level left. Conditions: route intraperitoneal. The gist of the method: as §1
Series [4] relates to Rattus norvegicus. Kind of series: Hypoglycemic activity in 18 to 24 hrs-fasted rat assessed as reduction in blood glucose at 15 mg/kg, ip measured after 1 hr relative to saline-treated control. Format: functional. Also noted: scale not given: the % may be the effect or the level left. Conditions: route intraperitoneal. The essentials: as §1
Series [5] deals with Rattus norvegicus. Briefly: Hypoglycemic activity in 18 to 24 hrs-fasted rat assessed as reduction in blood glucose at 50 mg/kg, ip measured after 1 hr relative to saline-treated control. Type of series: functional. The conditions noted are these: route intraperitoneal. Also noted: scale not given: the % may be the effect or the level left. The gist of the method: as §1
The subject of series [6] is Rattus norvegicus. Briefly: Hypoglycemic activity in 18 to 24 hrs-fasted rat assessed as reduction in blood glucose at 0.5 mg/kg, ip measured after 1 hr relative to saline-treated control. Type of series: functional, organism-based. Details: dose 0.5 mg/kg. The gist of the method:
as §1

The species entered for another series is Homo sapiens. Briefly: Toxicity in maturity-onset diabetic patient. Format: organism-based. Conditions: in vivo.
The test system of series [7] is Rattus norvegicus. Kind of series: Hypoglycemic activity in 18 to 24 hrs-fasted rat assessed as reduction in blood glucose at 100 mg/kg, ip measured after 1 hr relative to saline-treated control. Type of series: functional. Details: scale not given: the % may be the effect or the level left. Conditions: route intraperitoneal. The gist of the method: as §1

In ChEMBL document CHEMBL3272242, “Sulfamylurea hypoglycemic agents. 6. High-potency derivatives” (J Med Chem, 1976) one finds Activity data, which are given here for ten molecules.

The source made the active and inactive calls. The rule behind the calls is not given here.

With `CCCNC(=O)NS(=O)(=O)N1CCC(CCNC(=O)c2cc(Cl)ccc2OC)CC1`, the values for the Activity in the series with Rattus norvegicus [1], in the series on Rattus norvegicus [2] and in the series on Rattus norvegicus [3] were 24%, 11% and 41%, respectively.
In the case of `Cn1cc(C(=O)NCCC2CCN(S(=O)(=O)NC(=O)NC[C@@H]3C[C@@H]4C=C[C@@H]3C4)CC2)c(=O)n(C)c1=O` (relative stereo), the Activity with Rattus norvegicus [4] was determined as 32%; with Rattus norvegicus [1] it was 12%; in the series on Rattus norvegicus [2], 23%.
On to `CCCNC(=O)NS(=O)(=O)c1ccc(Cl)cc1` [CHLORPROPAMIDE], for which the Activity in the series with Rattus norvegicus [4] was found to be 18%; in the series with Rattus norvegicus [2], 10%; in the series on Rattus norvegicus [5] it was 46%.
Consider `O.O=C(NC1CCCCC1)NS(=O)(=O)N1CCC(CCNC(=O)c2cc(Cl)cc3cccnc23)CC1`, for which the Activity in the series with Rattus norvegicus [1] came out at 17%; in the series on Rattus norvegicus [2], 52%. Besides, the result in the series with Rattus norvegicus [6] was inactive.
On to `O.O=C(NC[C@@H]1C[C@@H]2C=C[C@@H]1C2)NS(=O)(=O)N1CCC(CCNC(=O)c2cc(Cl)cc3cccnc23)CC1` (relative stereo), for which the results for the Activity with Rattus norvegicus [1] and in the series with Rattus norvegicus [2] were 16% and 35%, respectively. Also, the outcome with Rattus norvegicus [6] was inactive.
With `COc1ncccc1C(=O)NCCC1CCN(S(=O)(=O)NC(=O)NC2CCCCC2)CC1`, the results for the Activity in the series on Rattus norvegicus [4], in the series on Rattus norvegicus [1] and in the series on Rattus norvegicus [2] were 35%, 22% and 33%, respectively.
`COc1ncccc1C(=O)NCCC1CCN(S(=O)(=O)NC(=O)NC[C@@H]2C[C@@H]3C=C[C@@H]2C3)CC1` (relative stereo): the Activity is on record as 25% in the series on Rattus norvegicus [1], 32% with Rattus norvegicus [2] and “Non-toxic” in the series filed under Homo sapiens.
`O=C(NC[C@@H]1C[C@@H]2C=C[C@@H]1C2)NS(=O)(=O)N1CCC(CCNC(=O)c2cc(Cl)ccn2)CC1` (relative stereo): the Activity in the series on Rattus norvegicus [4] was 46%; in the series with Rattus norvegicus [1], 16%; in the series on Rattus norvegicus [2], 32%.
Turning to `COc1ncc(Cl)cc1C(=O)NCCC1CCN(S(=O)(=O)NC(=O)NC[C@@H]2C[C@@H]3C=C[C@@H]2C3)CC1.O` (relative stereo), in the series with Rattus norvegicus [1], the Activity is recorded as 20%. In addition, the outcome in the series on Rattus norvegicus [6] was inactive.
With `O=C(NC1CCCCC1)NS(=O)(=O)N1CCCCC1`, the Activity in the series on Rattus norvegicus [4] stood at 19%; in the series with Rattus norvegicus [7], 34%.
